Measurements taken from ChEMBL document CHEMBL5634186, “Structure-Activity Relationship Study of Biselyngbyolide B Reveals Mitochondrial Fission-Induced Cytotoxicity in Cancer” (ACS Med Chem Lett, 2024).
Active and inactive are the calls of the source.

Columns and labels:
[1] = Cytotoxicity against HEK293 cells assessed as reduction in cell viability incubated for 16 hrs by MTT assay; assay type: toxicity, cell-based; conditions: human
HCT-116 [2] = test: Anticancer activity against human HCT-116 cells assessed as inhibition of cell viability incubated for 16 hrs by MTT assay; assay type: functional, cell-based; conditions: HCT-116, 16 h
HCT-116 [3] = test: Induction of mitochondrial membrane potential loss in human HCT-116 cells incubated for 16 hrs by mitotracker red staining based confocal microscope analysis; assay type: functional, cell-based; conditions: dose 0.5-1 µM
Summary of the method: (§1)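 HCT116 cells treated 16 h with compound (0.5 or 1 μM where dosed); stained 30 min with MitoTracker Deep Red FM (membrane potential) or CellROX Red FM (ROS); confocal imaging; mean fluorescence intensity quantified from five fields.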

HCT-116 [4] = test: Induction of ROS generation in human HCT-116 cells incubated for 16 hrs by CellROX Red staining based confocal microscope analysis; assay type: functional, cell-based; conditions: dose 0.5-1 µM; summary of the method: as §1
HCT-116 [5] = test: Induction of apoptosis in human HCT-116 cells assessed as decrease in cleavage of caspase 3 at 1 uM pretreated with NAC for 1 hr followed by compound addition and measured after 16 hrs by immunoblotting analysis; assay type: functional, cell-based
Summary of the method: (§2)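 HCT116 cells pretreated 1 h with 5 mM NAC, then 1 μM compound 16 h; immunoblot for cleaved caspase 3 and PARP1, β-actin loading control.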

HCT-116 [6] = test: Induction of apoptosis in human HCT-116 cells assessed as decrease in cleavage of PARP at 1 uM pretreated with NAC for 1 hr followed by compound addition and measured after 16 hrs by immunoblotting analysis; assay type: functional, cell-based; summary of the method: as §2
HCT-116 [7] = test: Induction of ROS generation in mitochondria of human HCT-116 cells transfected with mito-GFP at 1 uM incubated for 16 hrs by CellROX Red staining based confocal microscope analysis; assay type: functional, cell-based
Summary of the method: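 HCT116 cells transfected with CellLight Mitochondria-GFP, treated 1 μM for 16 h, stained with CellROX Red FM 30 min; confocal imaging; colocalization of GFP and CellROX Red intensities quantified.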

HCT-116 [8] = test: Induction of ROS generation in mitochondria of human HCT-116 cells at 1 uM preincubated with MitoTEMPO for 1 hr followed by compound addition and measured after 16 hrs by MitoSOX Red staining based confocal microscope analysis; assay type: functional, cell-based
Summary of the method: (§3)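 HCT116 cells pretreated 1 h with 10 μM MitoTEMPO, then compound 1 μM for 16 h. Mitochondrial superoxide by MitoSOX Red confocal imaging, intensity quantified; cytotoxicity by LIVE/DEAD kit (Calcein-AM live, EthD-1 dead), percentage dead cells quantified.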

HCT-116 [9] = test: Induction of ROS generation in mitochondria of human HCT-116 cells assessed as number of dead cells at 1 uM preincubated with MitoTEMPO for 1 hr followed by compound addition and measured after 16 hrs by Calcein-AM/EthD-1 staining based confocal microscope analysis; assay type: functional, cell-based; summary of the method: as §3
HCT-116 [10] = test: Induction of mitochondrial fission in human HCT-116 cells assessed as increase in DRP1 phosphorylation at S616 at 0.5 to 1 uM by immunoblotting analysis; assay type: functional, cell-based; conditions: dose 0.5-1 µM, time 8-24 hrs, TDE = time-dependent effect
Summary of the method: (§4)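 Immunoblot in HCT116 cells: p-DRP1 S616, p-DRP1 S637, DRP1, Mitofusin1, Mitofusin2 and MFF over time (0, 8, 16, 24 h); p-DRP1 S616, S637, DRP1, Mitofusin1 and OPA at 0.5 and 1 μM. β-Actin loading control.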

HCT-116 [11] = test: Induction of mitochondrial fission in human HCT-116 cells assessed as decrease in DRP1 phosphorylation at S637 at 0.5 to 1 uM by immunoblotting analysis; assay type: functional, cell-based; conditions: dose 0.5-1 µM, time 8-24 hrs, TDE = time-dependent effect; summary of the method: as §4
HCT-116 [12] = test: Induction of mitochondrial fusion in human HCT-116 cells assessed as change in Mitofusin level at 0.5 to 1 uM incubated for 8 to 24 hrs by immunoblotting analysis; assay type: functional, cell-based; conditions: dose 0.5-1 µM, time 8-24 hrs; summary of the method: as §4
HCT-116 [13] = test: Induction of mitochondrial fusion in human HCT-116 cells assessed as change in OPA1 level at 0.5 to 1 uM incubated for 8 to 24 hrs by immunoblotting analysis; assay type: functional, cell-based; conditions: dose 0.5-1 µM, time 8-24 hrs; summary of the method: as §4
HCT-116 [14] = test: Induction of mitochondrial fusion in human HCT-116 cells assessed as change in MFF level at 0.5 to 1 uM incubated for 8 to 24 hrs by immunoblotting analysis; assay type: functional, cell-based; conditions: dose 0.5-1 µM, time 8-24 hrs; summary of the method: as §4
HCT-116 [15] = test: Induction of ROS production in human HCT-116 cells assessed as deterioration of mitochondrial length and area at 1 uM incubated for 16 hrs in presence of CellLight Mitochondria-GFP by confocal microscopy analysis; assay type: functional, cell-based
Summary of the method: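 HCT116 cells transfected with CellLight Mitochondria-GFP, treated 1 μM for 16 h; confocal images quantified for mitochondrial length and area.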

HCT-116 [16] = test: Induction of mitochondrial fission in human HCT-116 cells assessed as appearance of mitochondrial puncta at 1 uM incubated for 14 hrs by Mitotracker Red staining based time-lapse microscopy analysis; assay type: functional, cell-based
Summary of the method: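 Time-lapse microscopy with MitoTracker Red over 14 h of treatment in HCT116 cells; size of mitochondrial puncta measured as fission read-out.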

HCT-116 [17] = test: Induction of ROS production in human HCT-116 cells assessed as altered mitochondrial architecture at 1 uM pretreated with NAC for 1 hr followed by compound addition and measured after 16 hrs by MitoTracker Deep Red staining based confocal microscopy analysis; assay type: functional, cell-based
Summary of the method: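 HCT116 cells pretreated 1 h with or without 5 mM NAC, then 1 μM compound 16 h; MitoTracker Deep Red FM staining 30 min; confocal imaging of mitochondrial morphology with quantification.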

HCT-116 [18] = test: Induction of mitochondrial fission in human HCT-116 cells assessed as increase in DRP1 phosphorylation at S616 at 1 uM preincubated with NAC for 1 hr followed by compound addition and measured after 16 hrs by immunoblotting analysis; assay type: functional, cell-based
Summary of the method: (§5)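 Immunoblot of p-DRP1 S616 and p-DRP1 S637 in HCT116 cells pretreated 1 h with or without 5 mM NAC, then 1 μM compound 16 h.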

HCT-116 [19] = test: Induction of mitochondrial fission in human HCT-116 cells assessed as decrease in DRP1 phosphorylation at S637 at 1 uM preincubated with NAC for 1 hr followed by compound addition and measured after 16 hrs by immunoblotting analysis; assay type: functional, cell-based; summary of the method: as §5
HCT-116 [20] = test: Induction of ROS generation in human HCT-116 cells at 1 uM preincubated for 16 hrs followed by Mdivi1 addition for 8 hrs by CellROX Red staining based confocal microscopy analysis; assay type: functional, cell-based
HCT-116 [21] = test: Induction of mitochondrial membrane potential loss in human HCT-116 cells at 1 uM preincubated for 16 hrs followed by Mdivi1 addition and measured after 8 hrs by MitoTracker Deep Red staining based confocal microscopy analysis; assay type: functional, cell-based
Summary of the method: (§6)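 HCT116 cells treated 1 μM for 16 h; DRP1 inhibited with 25 μM Mdivi-1 for 8 h. Staining 30 min with CellROX Red FM, MitoTracker Deep Red FM and LIVE/DEAD reagents; confocal imaging; mean fluorescence intensity from five fields.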

HCT-116 [22] = test: Induction of apoptosis in human HCT-116 cells assessed as number of dead cells at 1 uM preincubated for 16 hrs followed by Mdivi1 addition and measured after 8 hrs by Calcein-AM/EthD-1 staining based confocal microscope analysis; assay type: functional, cell-based; summary of the method: as §6
HCT-116 [23] = test: Induction of apoptosis in human HCT-116 cells assessed as decrease in cleavage of caspase 3 at 1 uM preincubated for 16 hrs followed by Mdivi1 addition and measured after 8 hrs by immunoblotting analysis; assay type: functional, cell-based
Summary of the method: (§7)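 HCT116 cells treated 1 μM for 16 h, post-treated with 25 μM Mdivi-1 for 8 h; immunoblot for cleaved caspase 3 and PARP1, β-actin loading control.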

HCT-116 [24] = test: Induction of apoptosis in human HCT-116 cells assessed as decrease in cleavage of PARP at 1 uM preincubated for 16 hrs followed by Mdivi1 addition and measured after 8 hrs by immunoblotting analysis; assay type: functional, cell-based; summary of the method: as §7
HCT-116 [25] = test: Induction of apoptosis in human HCT-116 cells assessed as increase in JNK1 phosphorylation at 1 uM preincubated with NAC for 1 hr followed by compound addition and measured after 16 hrs by immunoblotting analysis; assay type: functional, cell-based
Summary of the method: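 Immunoblot of p-JNK and JNK in HCT116 cells pretreated 1 h with or without 5 mM NAC before compound treatment; β-actin loading control.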

HCT-116 [26] = test: Induction of apoptosis in human HCT-116 cells assessed as increase in JNK phosphorylation at 1 uM incubated for 16 hrs by immunoblotting analysis; assay type: functional, cell-based
Summary of the method: (§8)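 Immunoblot of p-JNK, JNK, p-p38 and p38 in HCT116 cells after 1 μM compound for 16 h; β-actin loading control.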

HCT-116 [27] = test: Induction of apoptosis in human HCT-116 cells assessed as increase in p-38 phosphorylation at 1 uM incubated for 16 hrs by immunoblotting analysis; assay type: functional, cell-based; summary of the method: as §8
HCT-116 [28] = test: Induction of apoptosis in human HCT-116 cells assessed as increase in JNK1 phosphorylation at 1 uM preincubated with selonsertib for 1 hr followed by compound addition and measured after 16 hrs by immunoblotting analysis; assay type: functional, cell-based
Summary of the method: (§9)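 Immunoblot of p-JNK, p-p38 and p38 in HCT116 cells pretreated 1 h with or without 50 μM selonsertib before compound treatment; β-actin loading control.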

HCT-116 [29] = test: Induction of apoptosis in human HCT-116 cells assessed as number of dead cells at 1 uM preincubated with selonsertib for 1 hr followed by compound addition and measured after 16 hrs by Calcein-AM/EthD-1 staining based confocal microscope analysis; assay type: functional, cell-based
HCT-116 [30] = test: Induction of mitochondrial fission in human HCT-116 cells assessed as increase in DRP1 phosphorylation at S616 after 8 to 24 hrs by immunoblotting analysis; assay type: functional, cell-based; conditions: dose 0.5-1 µM, time 8-24 hrs; summary of the method: as §4
HCT-116 [31] = test: Induction of mitochondrial fission in human HCT-116 cells assessed as decrease in DRP1 phosphorylation at S637 after 8 to 24 hrs by immunoblotting analysis; assay type: functional, cell-based; conditions: dose 0.5-1 µM, time 8-24 hrs; summary of the method: as §4
HCT-116 [32] = test: Induction of apoptosis in human HCT-116 cells assessed as increase in p-38 phosphorylation at 1 uM preincubated with selonsertib for 1 hr followed by compound addition and measured after 16 hrs by immunoblotting analysis; assay type: functional, cell-based; summary of the method: as §9

C/C=C/C/C(C)=C\[C@H]1C/C=C/C=C/C[C@H](C)/C=C(\C)[C@@H](OC)CCC[C@@H](O)CC(=O)O1
23.7 µM: IC50 at 16 h [1]
inactive: Activity (HCT-116 [8]) | Activity (HCT-116 [9]) | Activity (HCT-116 [12]) | Activity (HCT-116 [13]) | Activity (HCT-116 [14]) | Activity (HCT-116 [17]) | Activity (HCT-116 [18]) | Activity (HCT-116 [19]) | Activity (HCT-116 [20]) | Activity (HCT-116 [21]) | Activity (HCT-116 [22]) | Activity (HCT-116 [23]) | Activity (HCT-116 [24]) | Activity (HCT-116 [25]) | Activity (HCT-116 [28]) | Activity (HCT-116 [29]) | Activity (HCT-116 [32])
0.1 µM: IC50 (HCT-116 [2])
active: Activity (HCT-116 [3]) Dose-Dependent Effect | Activity (HCT-116 [4]) Dose-Dependent Effect | Activity (HCT-116 [5]) | Activity (HCT-116 [6]) | Activity (HCT-116 [7]) | Activity (HCT-116 [10]) Tde | Activity (HCT-116 [11]) Tde | Activity (HCT-116 [15]) | Activity (HCT-116 [16]) | Activity (HCT-116 [26]) | Activity (HCT-116 [27]) | Activity (HCT-116 [30]) Dose-Dependent Effect | Activity (HCT-116 [31]) Dose-Dependent Effect

CCCC/C(C)=C\[C@H]1C/C=C/C=C/C[C@H](C)/C=C(\C)[C@@H](OC)C/C=C/[C@@H](O)CC(=O)O1
8.1 µM: IC50 (HCT-116 [2])
11.3 µM: IC50 at 16 h [1]

C/C=C/C/C(C)=C\[C@H]1C/C=C/C=C/CC/C=C(\C)[C@@H](OC)C/C=C/[C@@H](O)CC(=O)O1
12.5 µM: IC50 at 16 h [1]
6.8 µM: IC50 (HCT-116 [2])
